In ChEMBL document CHEMBL1121718, “Novel tetracyclic spiropiperidines. 1. 3-Aryl-1,3-dihydrospiro[benzo[c]thiophene-1,4'-piperidines] as potential antidepressants” (1981):

Key:
[1] = system: Mus musculus; experiment: Antidepressant activity was measured by the inhibition of tetrabenazine (TBZ) ptosis in mice after i.p. administration.; assay type: functional; conditions: ip
Method in brief: (§1)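 Male Charles River CD-1 mice (20–30 g), groups of five, dosed ip with compound in distilled water plus a few drops of Tween 80. Tetrabenazine methanesulfonate was given at 40 mg/kg ip 30 min later. After another 30 min, ptosis was scored 0–2 (eyes open, half-open, closed). ED50 and 95% confidence intervals came from linear regression of the scores.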

[2] = system: Rattus norvegicus; experiment: Antidepressant activity was measured by the potentiation of head twitching induced by 5-hydroxy-tryptophan in pargyline-pretreated rats after ip administration; assay type: functional
Method in brief: (§2)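 Male Wistar rats (150–200 g), six per group (ten per dose in dose-range runs), received pargyline HCl 75 mg/kg sc 4 h before testing. Compound in distilled water plus Tween 80 was given ip 30 min before, then L-5-HTP 1.0 mg/kg ip. From 5 min after 5-HTP, rats were observed 15 min for head twitching with coarse tremors. Results are percent potentiation normalized to vehicle; ED50 with 95% limits by linear regression.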

[3] = system: Mus musculus; experiment: Antidepressant activity was measured by the inhibition of tetrabenazine ptosis in mice after po administration.; assay type: functional
Method in brief: as §1, with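 “dosed orally” for “dosed ip”, “ip 60” for “ip 30”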

[4] = system: Rattus norvegicus; experiment: Antidepressant activity was measured by the potentiation of head twitching induced by 5-hydroxy-tryptophan in pargyline-pretreated rats after po administration.
[5] = system: Rattus norvegicus; experiment: Antidepressant activity was measured by the potentiation of head twitching induced by 5-hydroxy-tryptophan in pargyline-pretreated rats after ip administration; d= Seizures before 5-HTP dosing; assay type: functional, organism-based; method in brief: as §2
[6] = system: Rattus norvegicus; experiment: Antidepressant activity was measured by the potentiation of head twitching induced by 5-hydroxy-tryptophan in pargyline-pretreated rats after ip administration;d=Seizures before 5-HTP dosing; assay type: functional, organism-based; method in brief: as §2
[7] = system: Mus musculus; experiment: Antidepressant activity was measured by the inhibition of tetrabenazine (TBZ) ptosis in mice after ip administration; assay type: functional; method in brief: as §1
[8] = system: Mus musculus; experiment: Antidepressant activity was measured by the inhibition of tetrabenazine (TBZ) ptosis in mice after po administration; assay type: functional
Method in brief: as §1, with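 “dosed orally” for “dosed ip”, “ip 60” for “ip 30”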

[9] = system: Mus musculus; experiment: Antidepressant activity was measured by the inhibition of tetrabenazine (TBZ) ptosis in mice after po administration […]; assay type: functional

Compound	ED50 [1]	ED50 [2]	ED50 [3]	also measured
Br.Cc1cccc(C2SC3(CCN(C)CC3)c3ccccc32)c1 (stereo not given)	~20 mg/kg	> 2 mg/kg		
Fc1ccccc1C1SC2(CCNCC2)c2ccccc21 (stereo not given)	0.78 mg/kg	3.9 mg/kg	6.6 mg/kg	
CN1CCC2(CC1)SC(c1ccccc1)c1ccc(F)cc12 (stereo not given)	1.8 mg/kg	> 10 mg/kg	2.8 mg/kg	
Clc1ccc(C2SC3(CCNCC3)c3ccccc32)cc1 (stereo not given)	2.1 mg/kg	0.03 mg/kg	1.6 mg/kg	ED50 [4]: 0.78 mg/kg
CN1CCC2(CC1)SC(c1cccc(F)c1)c1ccccc12 (stereo not given)	0.83 mg/kg	> 10 mg/kg	3.3 mg/kg	
Br.CN1CCC2(CC1)SC(c1cccc(Cl)c1)c1ccccc12 (stereo not given)	0.9 mg/kg		1.3 mg/kg	ED50 [5]: Seizures before dosing
Clc1cccc(C2SC3(CCNCC3)c3ccccc32)c1 (stereo not given)	0.52 mg/kg		1.8 mg/kg	ED50 [6]: Seizures before dosing
CN1CCC2(CC1)SC(c1ccccc1)c1ccccc12 (stereo not given)		3.4 mg/kg		ED50 [7]: 2.5 mg/kg; ED50 [8]: 4.6 mg/kg
Fc1ccc(C2SC3(CCNCC3)c3ccccc32)cc1 (stereo not given)	0.67 mg/kg	0.32 mg/kg	2.1 mg/kg	
Br.CN1CCC2(CC1)SC(c1ccccc1F)c1ccccc12 (stereo not given)	3 mg/kg	> 10 mg/kg	2.1 mg/kg	
c1ccc(C2SC3(CCNCC3)c3ccccc32)cc1 (stereo not given)	1.1 mg/kg	3 mg/kg		ED50 [9]: 1.1 mg/kg
Cc1ccc(C2SC3(CCNCC3)c3ccccc32)cc1 (stereo not given)	0.69 mg/kg	0.16 mg/kg	3.6 mg/kg	
CN(C)CCC=C1c2ccccc2CCc2ccccc21 [AMITRIPTYLINE]	1.5 mg/kg	7.1 mg/kg	7.8 mg/kg	
CN1CCC2(CC1)SC(c1cccc(C(F)(F)F)c1)c1ccccc12 (stereo not given)	0.73 mg/kg	0.52 mg/kg	1.6 mg/kg	
CN(C)CCCN1c2ccccc2CCc2ccc(Cl)cc21 [CLOMIPRAMINE]		3.1 mg/kg		ED50 [7]: 0.73 mg/kg; ED50 [8]: 3.5 mg/kg
CN1CCC2(CC1)SC(c1ccc(Cl)cc1)c1ccccc12 (stereo not given)	1.3 mg/kg	0.4 mg/kg	1.4 mg/kg	

Compound	ED50 [1]	ED50 [2]	ED50 [3]	also measured
CN1CCC2(CC1)SC(c1ccc(F)cc1)c1ccccc12 (stereo not given)	1.4 mg/kg	1.5 mg/kg	3.1 mg/kg	
Clc1ccc(C2SC3(CCNCC3)c3ccccc32)cc1Cl (stereo not given)		0.4 mg/kg	0.82 mg/kg	
Clc1ccccc1C1SC2(CCNCC2)c2ccccc21 (stereo not given)		4.4 mg/kg	2.2 mg/kg	
FC(F)(F)c1cccc(C2SC3(CCNCC3)c3ccccc32)c1 (stereo not given)	1.2 mg/kg		1.7 mg/kg	
Cc1cccc(C2SC3(CCNCC3)c3ccccc32)c1 (stereo not given)	1.9 mg/kg	0.71 mg/kg	2.9 mg/kg	
Clc1ccc(C2SC3(CCNCC3)c3ccccc32)c(Cl)c1 (stereo not given)	2.4 mg/kg	2.2 mg/kg	3.8 mg/kg	
Cc1ccccc1C1SC2(CCNCC2)c2ccccc21 (stereo not given)		2.8 mg/kg	1.4 mg/kg	
CN1CCC2(CC1)SC(c1ccc(Cl)c(Cl)c1)c1ccccc12 (stereo not given)	3.5 mg/kg	0.58 mg/kg	6.1 mg/kg	
Br.CN1CCC2(CC1)SC(c1ccc(Cl)cc1Cl)c1ccccc12 (stereo not given)	1.6 mg/kg	0.91 mg/kg	3.8 mg/kg	
CNCCCN1c2ccccc2CCc2ccccc21 [DESIPRAMINE]		> 10 mg/kg		ED50 [7]: 0.8 mg/kg; ED50 [8]: 1.6 mg/kg
CN1CCC2(CC1)SC(c1ccccc1Cl)c1ccccc12 (stereo not given)	0.6 mg/kg	10.1 mg/kg	3.6 mg/kg	
Cc1ccccc1C1SC2(CCN(C)CC2)c2ccccc21 (stereo not given)	0.77 mg/kg	> 10 mg/kg	1.3 mg/kg	
Cc1ccc(C2SC3(CCN(C)CC3)c3ccccc32)cc1 (stereo not given)	~3 mg/kg	1 mg/kg		
Fc1cccc(C2SC3(CCNCC3)c3ccccc32)c1 (stereo not given)		0.16 mg/kg	3.1 mg/kg	
CNCCC(Oc1ccc(C(F)(F)F)cc1)c1ccccc1 (stereo not given) [FLUOXETINE]		0.6 mg/kg		
